From ChEMBL document CHEMBL1136726, “Synthesis and characterization of iodine-123 labeled 2beta-carbomethoxy-3beta-(4'-((Z)-2-iodoethenyl)phenyl)nortropane. A ligand for in vivo imaging of serotonin transporters by single-photon-emission tomography” (J Med Chem, 2003)

Legend:
Rattus norvegicus [1] = assay: Ratio of distribution of radioactivity in rat brain region pons and cerebellum 60 min after intravenous administration of iodine labeled compound in presence of RTI-113 blocker in study 1; assay type: ADME, organism-based; settings: in vivo, 1 h
Rattus norvegicus [2] = assay: Distribution of radioactivity in rat lung 30 min after intravenous administration of iodine labeled compound; assay type: ADME, organism-based; settings: in vivo, 0.5 h
Summary of the method: (§1)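 Tail-vein injection of [123I]ZIENT (10 μCi in 0.2 mL 10% EtOH/0.9% NaCl, then 0.4 mL saline flush) into ketamine-anaesthetised male Sprague–Dawley rats (225–300 g). Animals were killed by cardiac excision at set times. Organs were excised, rinsed, blotted, weighed and gamma-counted. % dose/g was calculated against diluted aliquots of injectate. Mean ± SE, n=4–5.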

Rattus norvegicus [3] = assay: Distribution of radioactivity in rat brain region hypothalamus 60 min after intravenous administration of iodine labeled compound in presence of fluvoxamine blocker in study 1; assay type: ADME, organism-based; settings: in vivo, 1 h
Summary of the method: (§2)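 Male Sprague–Dawley rats (250–300 g), ketamine-anesthetized. Blocker (2 mg/kg) or none was given iv 15 min before tail-vein radioligand (10 µCi in 0.2 mL 10% EtOH/saline). Rats were killed at 60 min with im pentobarbital. Brain regions were dissected, weighed and gamma-counted. % dose/g was taken from decay-corrected, background-subtracted counts versus the injected dose.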

Rattus norvegicus [4] = assay: Distribution of radioactivity in rat liver 5 min after intravenous administration of iodine labeled compound; assay type: ADME, organism-based; settings: in vivo; summary of the method: as §1
Rattus norvegicus [5] = assay: Ratio of distribution of radioactivity in rat brain region prefrontal cortex and cerebellum 60 min after intravenous administration of iodine labeled compound in presence of RTI-113 blocker in study 1; assay type: ADME, organism-based; settings: in vivo, 1 h
Rattus norvegicus [6] = assay: Distribution of radioactivity in rat brain region cerebellum 60 min after intravenous administration of iodine labeled compound in presence of RTI-113 blocker in study 2; assay type: ADME, organism-based; settings: in vivo, 1 h; summary of the method: as §2
Rattus norvegicus [7] = assay: Ratio of distribution of radioactivity in rat brain region hypothalamus and cerebellum 60 min after intravenous administration of iodine labeled compound in presence of fluvoxamine blocker in study 1; assay type: ADME, organism-based; settings: in vivo, 1 h
Rattus norvegicus [8] = assay: Distribution of radioactivity in rat brain striatum 120 min after intravenous administration of iodine labeled compound; assay type: ADME, organism-based; settings: in vivo, 2 h
Summary of the method: (§3)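 Male Sprague–Dawley rats (225–300 g) under ketamine anaesthesia were given [123I]ZIENT (10 μCi) in 0.2 mL 10% EtOH/0.9% NaCl into the tail vein, with a saline flush. Hypothalamus, prefrontal cortex, striatum, pons and cerebellum were dissected and gamma-counted. % injected dose/g came from decay-corrected counts against the diluted injected dose, and region/cerebellum ratios were taken from these. Mean ± SE, n=4–5.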

Rattus norvegicus [9] = assay: Distribution of radioactivity in rat spleen 30 min after intravenous administration of iodine labeled compound; assay type: ADME, organism-based; settings: in vivo, 0.5 h; summary of the method: as §1
Rattus norvegicus [10] = assay: Distribution of radioactivity in rat muscle tissue 60 min after intravenous administration of iodine labeled compound; assay type: ADME, organism-based; settings: in vivo, 1 h; summary of the method: as §1
Rattus norvegicus [11] = assay: Ratio of distribution of radioactivity in rat brain region prefrontal cortex and cerebellum 60 min after intravenous administration of iodine labeled compound in absence of blocker in study 1; assay type: ADME, organism-based; settings: in vivo, 1 h
Rattus norvegicus [12] = assay: Distribution of radioactivity in rat brain hypothalamus 120 min after intravenous administration of iodine labeled compound; assay type: ADME, organism-based; settings: in vivo, 2 h
Summary of the method: (§4)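 Male Sprague–Dawley rats (225–300 g) under ketamine received 10 µCi radioligand iv (tail vein) in 10% EtOH/saline. Hypothalamus, prefrontal cortex, striatum, pons and cerebellum were dissected, weighed and gamma-counted. % injected dose/g was taken from decay-corrected counts versus diluted dose. Mean ± SE and range, n=5 (5, 30 min) or 4 (60, 120 min).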

Rattus norvegicus [13] = assay: Distribution of radioactivity in rat liver 60 min after intravenous administration of iodine labeled compound; assay type: ADME, organism-based; settings: in vivo, 1 h; summary of the method: as §1
Rattus norvegicus [14] = assay: Distribution of radioactivity in rat thyroid 30 min after intravenous administration of iodine labeled compound; assay type: ADME, organism-based, Thyroid gland; settings: in vivo, 0.5 h; summary of the method: as §1
Rattus norvegicus [15] = assay: Distribution of radioactivity in rat brain cerebellum 120 min after intravenous administration of iodine labeled compound; assay type: ADME, organism-based; settings: in vivo, 2 h; summary of the method: as §4
Rattus norvegicus [16] = assay: Ratio of distribution of radioactivity in rat brain striatum and cerebellum 60 min after intravenous administration of iodine labeled compound; assay type: ADME, organism-based; settings: in vivo, 1 h
Summary of the method: (§5)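 Male Sprague–Dawley rats (225–300 g), ketamine anesthesia, injected via tail vein with [123I]ZIENT (10 μCi in 0.2 mL 10% EtOH/0.9% NaCl, 0.4 mL saline flush). Killed at 5, 30, 60 or 120 min. Striatum and cerebellum dissected, weighed, γ-counted. Decay-corrected %injected dose/g taken against diluted injectate. Ratio is striatum over cerebellum. Four or five rats per time point, mean ± standard error.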

Rattus norvegicus [17] = assay: Distribution of radioactivity in rat thyroid 5 min after intravenous administration of iodine labeled compound; assay type: ADME, organism-based, Thyroid gland; settings: in vivo; summary of the method: as §1
Rattus norvegicus [18] = assay: Ratio of distribution of radioactivity in rat brain region hypothalamus and cerebellum 60 min after intravenous administration of iodine labeled compound in absence of blocker in study 1; assay type: ADME, organism-based; settings: in vivo, 1 h
Rattus norvegicus [19] = assay: Distribution of radioactivity in rat heart 60 min after intravenous administration of iodine labeled compound; assay type: ADME, organism-based; settings: in vivo, 1 h; summary of the method: as §1
Rattus norvegicus [20] = assay: Distribution of radioactivity in rat spleen 5 min after intravenous administration of iodine labeled compound; assay type: ADME, organism-based; settings: in vivo; summary of the method: as §1
Rattus norvegicus [21] = assay: Distribution of radioactivity in rat muscle tissue 120 min after intravenous administration of iodine labeled compound; assay type: ADME, organism-based; settings: in vivo, 2 h; summary of the method: as §1
Rattus norvegicus [22] = assay: Ratio of distribution of radioactivity in rat brain striatum and cerebellum 120 min after intravenous administration of iodine labeled compound; assay type: ADME, organism-based; settings: in vivo, 2 h; summary of the method: as §5
Rattus norvegicus [23] = assay: Distribution of radioactivity in rat muscle tissue 5 min after intravenous administration of iodine labeled compound; assay type: ADME, organism-based; settings: in vivo; summary of the method: as §1
Rattus norvegicus [24] = assay: Distribution of radioactivity in rat brain region frontal cortex 60 min after intravenous administration of iodine labeled compound in absence of blocker in study 2; assay type: ADME, organism-based; settings: in vivo, 1 h; summary of the method: as §2
Rattus norvegicus [25] = assay: Distribution of radioactivity in rat brain region cerebellum 60 min after intravenous administration of iodine labeled compound in presence of reboxetine blocker in study 2; assay type: ADME, organism-based; settings: in vivo, 1 h; summary of the method: as §2
Rattus norvegicus [26] = assay: Ratio of distribution of radioactivity in rat brain striatum and cerebellum 5 min after intravenous administration of iodine labeled compound; assay type: ADME, organism-based; settings: in vivo; summary of the method: as §5
Rattus norvegicus [27] = assay: Distribution of radioactivity in rat liver 120 min after intravenous administration of iodine labeled compound; assay type: ADME, organism-based; settings: in vivo, 2 h; summary of the method: as §1
Rattus norvegicus [28] = assay: Distribution of radioactivity in rat brain hypothalamus 30 min after intravenous administration of iodine labeled compound; assay type: ADME, organism-based; settings: in vivo, 0.5 h; summary of the method: as §4
Rattus norvegicus [29] = assay: Distribution of radioactivity in rat thyroid 60 min after intravenous administration of iodine labeled compound; assay type: ADME, organism-based, Thyroid gland; settings: in vivo, 1 h; summary of the method: as §1
Rattus norvegicus [30] = assay: Distribution of radioactivity in rat brain pons 60 min after intravenous administration of iodine labeled compound; assay type: ADME, organism-based; settings: in vivo, 1 h; summary of the method: as §4
Rattus norvegicus [31] = assay: Distribution of radioactivity in rat brain striatum 60 min after intravenous administration of iodine labeled compound; assay type: ADME, organism-based; settings: in vivo, 1 h; summary of the method: as §3
Rattus norvegicus [32] = assay: Ratio of distribution of radioactivity in rat brain region prefrontal cortex and cerebellum 60 min after intravenous administration of iodine labeled compound in presence of reboxetine blocker in study 2; assay type: ADME, organism-based; settings: in vivo, 1 h
Rattus norvegicus [33] = assay: Ratio of distribution of radioactivity in rat brain prefrontal cortex and cerebellum 120 min after intravenous administration of iodine labeled compound; assay type: ADME, organism-based; settings: in vivo, 2 h; summary of the method: as §3
Rattus norvegicus [34] = assay: Distribution of radioactivity in rat spleen 60 min after intravenous administration of iodine labeled compound; assay type: ADME, organism-based; settings: in vivo, 1 h; summary of the method: as §1
Rattus norvegicus [35] = assay: Distribution of radioactivity in rat brain region striatum 60 min after intravenous administration of iodine labeled compound in absence of blocker in study 1; assay type: ADME, organism-based; settings: in vivo, 1 h
Summary of the method: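 Male Sprague–Dawley rats (250–300 g), ketamine-anaesthetised, received [123I]ZIENT (10 μCi) in 0.2 mL 10% ethanol/0.9% NaCl via the tail vein. […] Rats were killed at 60 min with pentobarbital, brain regions dissected and gamma-counted. Values are % dose/g from decay-corrected, background-subtracted counts against the diluted injected dose.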

Rattus norvegicus [36] = assay: Distribution of radioactivity in rat testis 5 min after intravenous administration of iodine labeled compound; assay type: ADME, organism-based; settings: in vivo; summary of the method: as §1

SMILES: COC(=O)[C@@H]1C2CCC(C[C@@H]1c1ccc(/C=C\I)cc1)N2 (stereo partly specified)
- Distribution (dose/g) (Rattus norvegicus [1]): 2.24%
- Distribution (dose/g) (Rattus norvegicus [2]): 1.59%
- Distribution (dose/g) (Rattus norvegicus [3]): 0.31%
- Distribution (dose/g) (Rattus norvegicus [4]): 0.38%
- Distribution (dose/g) (Rattus norvegicus [5]): 3.12%
- Distribution (dose/g) (Rattus norvegicus [6]): 0.25%
- Distribution (dose/g) (Rattus norvegicus [7]): 1.82%
- Distribution (dose/g) (Rattus norvegicus [8]): 0.49%
- Distribution (dose/g) (Rattus norvegicus [9]): 0.81%
- Distribution (dose/g) (Rattus norvegicus [10]): 0.2%
- Distribution (dose/g) (Rattus norvegicus [11]): 3.88%
- Distribution (dose/g) (Rattus norvegicus [12]): 0.59%
- Distribution (dose/g) (Rattus norvegicus [13]): 0.22%
- Distribution (dose/g) (Rattus norvegicus [14]): 0.49%
- Distribution (dose/g) (Rattus norvegicus [15]): 0.12%
- Distribution (dose/g) (Rattus norvegicus [16]): 2.72%
- Distribution (dose/g) (Rattus norvegicus [17]): 0.17%
- Distribution (dose/g) (Rattus norvegicus [18]): 3.83%
- Distribution (dose/g) (Rattus norvegicus [19]): 0.29%
- Distribution (dose/g) (Rattus norvegicus [20]): 1.81%
- Distribution (dose/g) (Rattus norvegicus [21]): 0.17%
- Distribution (dose/g) (Rattus norvegicus [22]): 4%
- Distribution (dose/g) (Rattus norvegicus [23]): 0.23%
- Distribution (dose/g) (Rattus norvegicus [24]): 0.59%
- Distribution (dose/g) (Rattus norvegicus [25]): 0.23%
- Distribution (dose/g) (Rattus norvegicus [26]): 1.21%
- Distribution (dose/g) (Rattus norvegicus [27]): 0.23%
- Distribution (dose/g) (Rattus norvegicus [28]): 0.76%
- Distribution (dose/g) (Rattus norvegicus [29]): 0.8%
- Distribution (dose/g) (Rattus norvegicus [30]): 0.59%
- Distribution (dose/g) (Rattus norvegicus [31]): 0.68%
- Distribution (dose/g) (Rattus norvegicus [32]): 3.07%
- Distribution (dose/g) (Rattus norvegicus [33]): 4.08%
- Distribution (dose/g) (Rattus norvegicus [34]): 0.61%
- Distribution (dose/g) (Rattus norvegicus [35]): 0.76%
- Distribution (dose/g) (Rattus norvegicus [36]): 0.21%
